# Reference: publication PMC9715912 (Cell Reports, 2022)
# Experiments:
# Type in all cases: in vivo, Mus musculus
# [1] = tested on: hypothalamus (ME/ARC) and other CVOs; conditions: 120 nmol/kg i.p., 15 min before sacrifice; 2D planes from LSFM; Fig 2A
# Glycemic change = conditions: single i.p. insulin injection, mean ± SEM
# [2] = tested on: control and Tanycyte^ΔVegfa mice; assay: Metabolic efficiency; conditions: chow, daily i.p. insulin 20 nmol/kg, Fig 5F,G
# [3] = tested on: hypothalamus and hindbrain; conditions: 2-DG 250 mg/kg i.p. after 5 h food deprivation; Fig 3B
# Summary of the method: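 Mice food-deprived 5 h, then given 2-DG (250 mg/kg i.p.). […] Brains were dissected, dehydrated through a tetrahydrofuran series, cleared in dibenzylether and imaged by whole-brain light-sheet microscopy. Signal was autofluorescence-unmixed, and the volume of signal dispersion was quantified. Blood glucose was tracked; mean ± SEM.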
# [4] = tested on: arcuate nucleus of control and Tanycyte^ΔVegfa mice; conditions: 2-DG 250 mg/kg with Ex-4_Cy3 120 nmol/kg; data not shown
molecule,measurement,setting,value
"Ex-4_VT^750: fluorescent labeled Exendin4 (VT750), Novo Nordisk",brain regions with Ex-4_VT750 signal after systemic administration,[1],"detected in the ME/ARC, OLVT, AP, SFO, and choroid plexus"
"insulin: Insulin (Novorupid, Flex pen, 8-9670-79-202-2), Novo Nordisk","glycemic change (vehicle/insulin), Tanycyte ΔVegfa",Glycemic change; Tanycyte^ΔVegfa mice,52% ± 2.08%
same,"glycemic change (vehicle/insulin), controls",Glycemic change; control mice,62% ± 5.7%
same,"change in fat oxidation in response to insulin, Tanycyte ΔVegfa mice",[2],comparable with vehicle
"O=CC[C@@H](O)[C@H](O)[C@H](O)CO [2-DG, 2-deoxyglucose]",blood glucose (counter-regulatory response),[3],increased
"Ex-4_Cy3: fluorescent Exendin-4 labeled with Cy3, Novo Nordisk","total fluorescence intensity, control vs Tanycyte ΔVegfa",[4],comparable between groups
